Measured values as given in ChEMBL document CHEMBL4196105, “Discovery of β-Arrestin Biased Ligands of 5-HT7R” (J Med Chem, 2018).
The source made the active and inactive calls. The calls are words filed in the database; no cut-off is given here.

Key:
Homo sapiens [1] = species: Homo sapiens; experiment: Selectivity index, ratio of Ki for human 5-HT2A receptor to Ki for human 5-HT7 receptor
Outline: (§1)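 Selectivity index taken as Ki at the other 5-HT receptor subtype divided by Ki at 5-HT7R, each from [3H]LSD membrane binding run by the NIMH PDSP. Ki values are means of at least three experiments in triplicate.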

[2] = target: T1, 5-hydroxytryptamine receptor 1A (Homo sapiens, UniProt P08908); experiment: Displacement of [3H]LSD from human 5-HT1A receptor expressed in HEK cell membranes after 1.5 hrs by microbeta scintillation counting method
T1 sequence (P08908 whole entry): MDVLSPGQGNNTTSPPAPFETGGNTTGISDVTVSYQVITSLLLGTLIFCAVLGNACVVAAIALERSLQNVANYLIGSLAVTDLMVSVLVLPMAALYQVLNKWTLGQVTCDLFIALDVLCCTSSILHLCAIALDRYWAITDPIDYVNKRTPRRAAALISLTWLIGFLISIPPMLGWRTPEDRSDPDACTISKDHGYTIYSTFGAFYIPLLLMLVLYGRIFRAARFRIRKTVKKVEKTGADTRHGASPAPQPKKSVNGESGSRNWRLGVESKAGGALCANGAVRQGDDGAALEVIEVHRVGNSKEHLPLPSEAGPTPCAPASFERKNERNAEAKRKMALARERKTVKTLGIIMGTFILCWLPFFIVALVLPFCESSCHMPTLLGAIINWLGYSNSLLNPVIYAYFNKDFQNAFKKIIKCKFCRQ
Outline: (§2)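 Radioligand binding performed by the NIMH Psychoactive Drug Screening Program. Crude membranes from cells expressing recombinant receptor, with [3H]LSD, in 50 mM Tris-HCl, 10 mM MgCl2, 1 mM EDTA, pH 7.4. Eleven test concentrations. Incubated 1.5 h at room temperature, protected from light. Filtered onto PEI-soaked GF/B filters, then scintillation counting. IC50 converted to Ki; at least three experiments in triplicate.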

[3] = target: T2, 5-hydroxytryptamine receptor 2C (Homo sapiens, UniProt P28335); experiment: Displacement of [3H]LSD from human 5-HT2C receptor expressed in HEK cell membranes after 1.5 hrs by microbeta scintillation counting method; outline: as §2
T2 sequence (P28335 whole entry): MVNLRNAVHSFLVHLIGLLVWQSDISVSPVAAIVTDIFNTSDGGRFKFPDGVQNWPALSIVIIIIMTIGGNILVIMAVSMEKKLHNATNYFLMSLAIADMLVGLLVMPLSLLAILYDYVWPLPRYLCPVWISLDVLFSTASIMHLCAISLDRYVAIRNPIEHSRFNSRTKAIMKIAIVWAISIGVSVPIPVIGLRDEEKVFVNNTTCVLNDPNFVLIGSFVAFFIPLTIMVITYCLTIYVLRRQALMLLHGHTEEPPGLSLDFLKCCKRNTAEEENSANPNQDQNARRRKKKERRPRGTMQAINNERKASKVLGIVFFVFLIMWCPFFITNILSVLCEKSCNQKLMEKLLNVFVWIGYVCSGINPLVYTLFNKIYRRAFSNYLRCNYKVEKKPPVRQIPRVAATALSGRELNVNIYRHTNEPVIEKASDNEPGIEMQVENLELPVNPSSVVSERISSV

[4] = target: T3, 5-hydroxytryptamine receptor 7 (Homo sapiens, UniProt P34969); experiment: Antagonist activity at tTA containing TCS cleavage site-fused 5-HT7 receptor (unknown origin) expressed in tTA-dependent luciferase reporter/TEV-fused beta-arrestin2 expressing HTLA cells assessed as inhibition of 5-HT-induced beta-arrestin2 recruitment after 22 hrs by Tango assay; format: functional, cell-based
T3 sequence (P34969 whole entry, the tested form may be a part): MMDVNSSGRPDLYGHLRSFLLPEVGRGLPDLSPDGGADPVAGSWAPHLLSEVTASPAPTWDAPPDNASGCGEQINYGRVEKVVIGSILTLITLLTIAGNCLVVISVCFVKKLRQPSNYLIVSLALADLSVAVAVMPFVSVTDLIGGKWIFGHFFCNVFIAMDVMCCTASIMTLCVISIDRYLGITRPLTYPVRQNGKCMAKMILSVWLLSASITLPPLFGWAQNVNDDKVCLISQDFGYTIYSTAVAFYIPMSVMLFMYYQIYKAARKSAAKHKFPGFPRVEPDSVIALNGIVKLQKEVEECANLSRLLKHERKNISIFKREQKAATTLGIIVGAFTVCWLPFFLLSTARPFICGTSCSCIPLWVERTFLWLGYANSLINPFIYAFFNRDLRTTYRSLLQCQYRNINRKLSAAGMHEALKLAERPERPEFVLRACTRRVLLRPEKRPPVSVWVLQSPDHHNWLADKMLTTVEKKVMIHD

Homo sapiens [5] = species: Homo sapiens; experiment: Selectivity index, ratio of Ki for human 5-HT1D receptor to Ki for human 5-HT7 receptor; outline: as §1
[6] = target: T4, 5-hydroxytryptamine receptor 3A (Homo sapiens, UniProt P46098); experiment: Displacement of [3H]LSD from human 5-HT3 receptor expressed in HEK cell membranes after 1.5 hrs by microbeta scintillation counting method; outline: as §2
T4 sequence (P46098 whole entry): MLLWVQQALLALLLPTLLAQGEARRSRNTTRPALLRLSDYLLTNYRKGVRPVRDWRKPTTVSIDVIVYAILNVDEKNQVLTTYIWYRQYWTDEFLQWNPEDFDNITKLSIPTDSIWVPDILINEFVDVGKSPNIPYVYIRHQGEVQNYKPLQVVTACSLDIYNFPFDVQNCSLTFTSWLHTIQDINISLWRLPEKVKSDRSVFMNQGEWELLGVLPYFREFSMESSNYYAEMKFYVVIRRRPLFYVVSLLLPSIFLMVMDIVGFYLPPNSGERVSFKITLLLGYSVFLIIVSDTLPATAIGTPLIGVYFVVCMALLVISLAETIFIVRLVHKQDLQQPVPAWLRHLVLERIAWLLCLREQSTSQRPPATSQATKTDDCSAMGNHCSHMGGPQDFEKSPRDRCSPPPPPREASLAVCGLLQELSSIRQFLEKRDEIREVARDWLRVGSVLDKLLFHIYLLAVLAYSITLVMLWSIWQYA

[7] = target: 5-hydroxytryptamine receptor 1B (Homo sapiens, UniProt P28222); experiment: Displacement of [3H]LSD from human 5-HT1B receptor expressed in HEK cell membranes after 1.5 hrs by microbeta scintillation counting method; outline: as §2
5-hydroxytryptamine receptor 1B, sequence (P28222 whole entry): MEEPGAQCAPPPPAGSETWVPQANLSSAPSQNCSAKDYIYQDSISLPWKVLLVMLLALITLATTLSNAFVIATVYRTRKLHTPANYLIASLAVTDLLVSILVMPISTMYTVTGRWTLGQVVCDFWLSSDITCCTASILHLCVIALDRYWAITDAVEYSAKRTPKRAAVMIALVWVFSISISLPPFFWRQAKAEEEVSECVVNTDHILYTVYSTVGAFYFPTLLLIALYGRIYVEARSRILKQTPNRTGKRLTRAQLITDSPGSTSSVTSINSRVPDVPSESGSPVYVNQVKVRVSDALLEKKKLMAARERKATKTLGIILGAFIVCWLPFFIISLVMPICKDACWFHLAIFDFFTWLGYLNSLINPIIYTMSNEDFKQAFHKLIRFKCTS

[8] = target: 5-hydroxytryptamine receptor 1E (Homo sapiens, UniProt P28566); experiment: Displacement of [3H]LSD from human 5-HT1E receptor expressed in HEK cell membranes after 1.5 hrs by microbeta scintillation counting method; outline: as §2
5-hydroxytryptamine receptor 1E, sequence (P28566 whole entry): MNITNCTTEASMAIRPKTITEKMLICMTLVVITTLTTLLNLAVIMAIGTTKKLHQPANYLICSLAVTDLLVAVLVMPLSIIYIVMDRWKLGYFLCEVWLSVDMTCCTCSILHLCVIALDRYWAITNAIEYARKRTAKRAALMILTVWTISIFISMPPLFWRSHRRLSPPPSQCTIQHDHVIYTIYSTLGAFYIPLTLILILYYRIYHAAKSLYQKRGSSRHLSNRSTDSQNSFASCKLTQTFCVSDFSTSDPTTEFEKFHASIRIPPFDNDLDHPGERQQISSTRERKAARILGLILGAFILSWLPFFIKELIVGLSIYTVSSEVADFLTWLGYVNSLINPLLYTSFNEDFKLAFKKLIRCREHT

Homo sapiens [9] = species: Homo sapiens; experiment: Selectivity index, ratio of Ki for human 5-HT2C receptor to Ki for human 5-HT7 receptor; outline: as §1
[10] = target: 5-hydroxytryptamine receptor 6 (Homo sapiens, UniProt P50406); experiment: Displacement of [3H]LSD from human 5-HT6 receptor expressed in HEK cell membranes after 1.5 hrs by microbeta scintillation counting method; outline: as §2
5-hydroxytryptamine receptor 6, sequence (P50406 whole entry): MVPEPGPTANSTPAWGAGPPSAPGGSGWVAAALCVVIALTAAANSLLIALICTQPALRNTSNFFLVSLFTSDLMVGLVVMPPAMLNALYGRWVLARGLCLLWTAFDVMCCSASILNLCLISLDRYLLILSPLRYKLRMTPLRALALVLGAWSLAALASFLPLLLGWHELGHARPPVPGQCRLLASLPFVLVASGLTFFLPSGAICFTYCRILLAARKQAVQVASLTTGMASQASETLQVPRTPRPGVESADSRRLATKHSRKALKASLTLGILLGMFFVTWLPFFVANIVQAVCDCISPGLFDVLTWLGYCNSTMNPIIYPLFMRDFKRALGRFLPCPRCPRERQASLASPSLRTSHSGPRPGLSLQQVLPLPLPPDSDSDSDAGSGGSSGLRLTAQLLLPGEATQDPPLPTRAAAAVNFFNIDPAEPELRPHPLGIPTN

[11] = target: 5-hydroxytryptamine receptor 5A (Homo sapiens, UniProt P47898); experiment: Displacement of [3H]LSD from human 5-HT5A receptor expressed in HEK cell membranes after 1.5 hrs by microbeta scintillation counting method; outline: as §2
5-hydroxytryptamine receptor 5A, sequence (P47898 whole entry): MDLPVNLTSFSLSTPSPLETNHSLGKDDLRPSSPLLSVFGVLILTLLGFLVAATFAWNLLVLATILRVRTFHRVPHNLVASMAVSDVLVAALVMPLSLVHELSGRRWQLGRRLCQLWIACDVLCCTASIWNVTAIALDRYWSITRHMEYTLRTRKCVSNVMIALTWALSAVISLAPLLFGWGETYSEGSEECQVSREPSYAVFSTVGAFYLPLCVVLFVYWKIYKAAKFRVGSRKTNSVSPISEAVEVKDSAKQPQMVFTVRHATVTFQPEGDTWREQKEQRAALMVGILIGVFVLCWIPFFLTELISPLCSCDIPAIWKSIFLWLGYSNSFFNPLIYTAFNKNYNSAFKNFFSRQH

[12] = target: 5-hydroxytryptamine receptor 1D (Homo sapiens, UniProt P28221); experiment: Displacement of [3H]LSD from human 5-HT1D receptor expressed in HEK cell membranes after 1.5 hrs by microbeta scintillation counting method; outline: as §2
5-hydroxytryptamine receptor 1D, sequence (P28221 whole entry, the tested form may be a part): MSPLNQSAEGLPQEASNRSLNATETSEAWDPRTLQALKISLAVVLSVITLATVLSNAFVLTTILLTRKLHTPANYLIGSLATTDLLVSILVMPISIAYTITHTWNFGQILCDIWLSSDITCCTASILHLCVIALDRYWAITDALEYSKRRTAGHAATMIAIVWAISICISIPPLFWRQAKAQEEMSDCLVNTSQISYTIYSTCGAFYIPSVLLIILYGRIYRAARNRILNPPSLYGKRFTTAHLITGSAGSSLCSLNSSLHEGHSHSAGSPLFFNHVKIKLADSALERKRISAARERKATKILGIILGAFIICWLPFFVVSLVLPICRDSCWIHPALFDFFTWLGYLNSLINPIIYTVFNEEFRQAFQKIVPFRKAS

[13] = target: T3, 5-hydroxytryptamine receptor 7; experiment: Agonist activity at tTA containing TCS cleavage site-fused 5-HT7 receptor (unknown origin) expressed in tTA-dependent luciferase reporter/TEV-fused beta-arrestin2 expressing HTLA cells assessed as induction of beta-arrestin2 recruitment after 22 hrs by Tango assay relative to 5-HT; format: functional, cell-based
Outline: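 HTLA cells (HEK293 stably expressing tTA-dependent luciferase reporter and β-arrestin2-TEV) transiently transfected with 5-HT7R-TCS-tTA. Plated in 1% dialysed FBS medium for 6 h, then given test compounds at 0.01 nM-100 μM final, about 22 h. Antagonist mode adds 1 μM 5-HT. BrightGlo luminescence read. Normalised to 5-HT (100%) and vehicle (0%). Three experiments, at least triplicate.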

Homo sapiens [14] = species: Homo sapiens; experiment: Selectivity index, ratio of Ki for human 5-HT6 receptor to Ki for human 5-HT7 receptor; outline: as §1
[15] = target: 5-hydroxytryptamine receptor 2B (Homo sapiens, UniProt P41595); experiment: Displacement of [3H]LSD from human 5-HT2B receptor expressed in HEK cell membranes after 1.5 hrs by microbeta scintillation counting method
5-hydroxytryptamine receptor 2B, sequence (P41595 whole entry): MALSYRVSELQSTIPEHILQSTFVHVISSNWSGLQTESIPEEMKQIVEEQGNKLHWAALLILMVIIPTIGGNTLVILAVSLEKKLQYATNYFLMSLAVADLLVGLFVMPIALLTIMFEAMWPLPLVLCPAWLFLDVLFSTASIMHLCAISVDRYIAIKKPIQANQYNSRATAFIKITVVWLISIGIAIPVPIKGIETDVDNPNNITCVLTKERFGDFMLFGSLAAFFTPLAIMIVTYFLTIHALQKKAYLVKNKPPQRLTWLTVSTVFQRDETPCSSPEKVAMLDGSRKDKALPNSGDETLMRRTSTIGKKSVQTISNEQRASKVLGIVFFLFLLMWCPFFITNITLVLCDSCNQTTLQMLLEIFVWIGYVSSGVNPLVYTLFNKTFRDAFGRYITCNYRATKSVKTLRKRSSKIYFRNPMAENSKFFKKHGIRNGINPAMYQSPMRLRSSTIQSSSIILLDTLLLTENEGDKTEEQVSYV

SMILES	Ratio Ki (Homo sapiens [1])	Ki [2] [nM]	Ki [3] [nM]	inhibition [4]	Ratio Ki (Homo sapiens [5])	Ki [6] [nM]	Ki [7] [nM]	Ki [8] [nM]	Ratio Ki (Homo sapiens [9])	Ki [10] [nM]	Ki [11] [nM]	Ki [12] [nM]	Emax [13] [%]	Ratio Ki (Homo sapiens [14])	Ki [15] [nM]
Cc1ccc(-c2noc3c2CCNCC3)cc1	8.6	> 10000	20	inactive	9.2	420	> 10000	1790	1.3	492	1140	147	40.3	30.8	150
Fc1ccc(-c2n[nH]c3c2CCNCC3)cc1	1.7	1870	200	inactive	6.1	> 10000	> 10000	793	1.9	416	> 10000	636	53.9	4	97
Clc1ccc(-c2n[nH]c3c2CCNCC3)cc1	6.2	> 10000	799	inactive	70.5	> 10000	> 10000	1370	26.6	248	> 10000	2110	62.8	8.3	100
